The test system of data set [1] is Mycobacterium tuberculosis. Description: Inhibition of Ndh2 in Mycobacterium tuberculosis assessed as decrease in ATP concentration measured after 24 hrs. As to conditions: DDE = dose-dependent effect. The gist of the method:
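Log-phase H37Rv diluted to OD600 0.01 in complete 7H9 and exposed in 96-well plates to compound added from a 100× DMSO stock, at 37°C. ATP measured with BacTiter-Glo luminescence after 4 and 24 h; three independent experiments.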

The test system of data set [2] is Mycobacterium tuberculosis. Kind of data set: Bactericidal activity against replicating Mycobacterium tuberculosis H37Rv assessed as reduction in colony forming unit measured at 2 to 4 times of MIC after 1 to 2 weeks. As to conditions: time 1-2 weeks. In kind it is functional. The gist of the method: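 Mid-log H37Rv in 7H9-GTy-OADC diluted to OD600 0.02 (~1×10⁶ cfu/mL) and exposed to compound in 96-well replica plates for 1 or 2 weeks. For the 3 lowest concentrations without visible growth, serial 10-fold dilutions plated on 7H11-OADC and cfu counted over 6 weeks at 37°C. Four independent experiments; log10 cfu/mL ± SD.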

The test system of data set [3] is Mycobacterium tuberculosis. Description: Bactericidal activity against Non-replicating Mycobacterium tuberculosis ss18b-lux assessed as bacterial killing by measuring CFU after 1 week. In kind it is functional, organism-based. As to conditions: time 1.0 weeks, DDE = dose-dependent effect. The gist of the method: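 Streptomycin-dependent 18b-lux starved of streptomycin for 14 days (OD600 reset to 0.2 on days 7 and 13) to become non-replicating. Diluted to OD600 0.15 on dispensed compound and held at 37°C. On day 7, active wells plated on 7H11-OADC with 50 µg/mL streptomycin and incubated up to 8 weeks for cfu.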

The subject of data set [4] is Mycobacterium tuberculosis. Description: Inhibition of Ndh2 in Mycobacterium tuberculosis assessed as increase in NADH/NAD+ ratio at 600 nM measured after 24 hrs. The gist of the method: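 Mid-log H37Rv diluted to OD600 0.3 and exposed to compound at 37°C for 2 and 24 h. Pellets extracted in 0.2 M HCl (NAD⁺) or 0.2 M NaOH (NADH), bead-milled, heated 55°C 10 min, neutralised. NAD/NADH-Glo luminescence read against an NADH standard curve, corrected for OD600. Three independent experiments, duplicate technical replicates.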

In a further data set the test system is Klebsiella pneumoniae. Kind of data set: Antibiotic activity against Klebsiella pneumoniae LMG 2095 assessed as reduction in bacterial cell growth by measuring resazurin reduction incubated for 6 days by fluorescence microplate based assay. In kind it is functional. The conditions noted are these: LMG 2095, 144 h, time 6 day.
Another data set relates to Bacillus subtilis. Description: Antibiotic activity against Bacillus subtilis ATCC6633 assessed as reduction in bacterial cell growth by measuring resazurin reduction incubated for 6 days by fluorescence microplate based assay. In kind it is functional. The conditions noted are these: ATCC6633, 144 h, time 6 day. For orientation: Alamar Blue is a resazurin reagent that responds to reducing activity.

The subject of another data set is Acinetobacter baumannii. Kind of data set: Antibiotic activity against Acinetobacter baumannii LMG-17978 assessed as reduction in bacterial cell growth by measuring resazurin reduction incubated for 6 days by fluorescence microplate based assay. In kind it is functional. The conditions noted are these: LMG-17978, 144 h, time 6 day.
Data set [5] relates to Mycobacteroides abscessus. Description: Antibiotic activity against Mycobacterium abscessus CIP104536, Rough variant assessed as reduction in bacterial cell growth by measuring resazurin reduction incubated for 6 days by fluorescence microplate based assay. In kind it is functional. As to conditions: 144 h, time 6 day.
Data set [6] in a line: Toxicity in noninfected zebrafish larvae assessed as larval development. On the set-up: species or system Danio rerio. As to conditions: in vivo.
The test system of data set [7] is Mycobacterium marinum. Description: In vivo antimycobacterial efficacy in Mycobacterium marinum expressing Wasabi infected zebrafish larvae assessed as prolongation of survival time at 4.8 uM treated for 4 days after 1 day post infection. In kind it is functional. As to conditions: time 4 day.
Data set [8] concerns Mycolicibacterium smegmatis. Kind of data set: Antibiotic activity against Mycobacterium smegmatis mc2155 assessed as reduction in bacterial cell growth by measuring resazurin reduction incubated for 6 days by fluorescence microplate based assay. In kind it is functional. The conditions noted are these: mc2155, 144 h, time 6 day.
Data set [9] relates to Mycobacterium tuberculosis. Kind of data set: Antibiotic activity against Mycobacterium tuberculosis H37Rv assessed as reduction in bacterial cell growth by measuring resazurin reduction incubated for 6 days by fluorescence microplate based assay. The conditions noted are these: 144 h, time 6 day. In kind it is functional.
In data set [10] the test system is Mycobacterium tuberculosis. Description: Antimycobacterial activity against Mycobacterium tuberculosis H37Rv assessed as reduction in bacterial cell growth by measuring resazurin reduction incubated for 6 days by fluorescence microplate based assay. In kind it is functional. As to conditions: time 6 day.
In data set [11] the test system is Mycobacterium tuberculosis. Kind of data set: Bactericidal activity against Non-replicating Mycobacterium tuberculosis ss18b-lux model assessed as decrease in luminescence at 10 to 10000 nM. The conditions noted are these: dose 10-10000 nM, TDE = time-dependent effect. In kind it is functional, organism-based. Summed up:
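Non-replicating streptomycin-starved 18b-lux (14-day starvation) diluted to OD600 0.15 in white 96-well plates with compound and incubated at 37°C. Luminescence read on days 1, 2, 5 and 7 and expressed relative to no-antibiotic controls (n ≥ 3).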

The test system of data set [12] is Mycobacterium marinum. Description: In vivo antimycobacterial efficacy in Mycobacterium marinum expressing Wasabi infected zebrafish larvae assessed as prolongation of survival treated for 4 days after 1 day post infection. In kind it is functional, organism-based. The conditions noted are these: dose 0.3-1.2 µM, time 4.0 day, DDE = dose-dependent effect. The gist of the method: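 Golden mutant or Tg(mpeg1:mCherry) zebrafish embryos were dechorionated and anaesthetised in 0.016% tricaine. At 30 hpf, 2–3 nL containing about 200–250 cfu of Wasabi-expressing M. marinum M (pTEC15) was injected into the caudal vein. The inoculum was confirmed by plating on 7H10. Embryos were kept in E3 at 28.5 °C, 12 per well, to follow infection and survival.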

The test system of data set [13] is Mycobacterium tuberculosis. Kind of data set: Antimycobacterial activity against Mycobacterium tuberculosis H37Rv infected in human A-THP1 macrophages assessed as viability of infected macrophages incubated for 96 hrs by fluorescence microplate assay. In kind it is functional, organism-based. Summed up: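 THP-1 cells differentiated with 50 ng/mL PMA for 72 h, infected with log-phase H37Rv (MOI 10, 2 h), and extracellular bacteria killed with 50 µg/mL amikacin for 1 h. Cells detached and seeded at 5×10⁵/mL in RPMI-10% FBS with PMA onto pre-dispensed compound, 96 h at 37°C, 5% CO₂. Macrophage viability by 0.05% resazurin fluorescence.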

The test system of data set [14] is Mycobacterium marinum. Kind of data set: in vivo antimycobacterial efficacy in Mycobacterium marinum infected zebrafish larvae assessed as reduction in bacterial burden at 0.25 to 2 micog/ml measured after 2 to 4 days off post infection. In kind it is functional, organism-based. The conditions noted are these: time 2-4 day.
In data set [15] the target is T1, Type II NADH:quinone oxidoreductase NdhA (Mycobacterium tuberculosis, UniProt P95200).
T1 sequence (P95200 whole entry): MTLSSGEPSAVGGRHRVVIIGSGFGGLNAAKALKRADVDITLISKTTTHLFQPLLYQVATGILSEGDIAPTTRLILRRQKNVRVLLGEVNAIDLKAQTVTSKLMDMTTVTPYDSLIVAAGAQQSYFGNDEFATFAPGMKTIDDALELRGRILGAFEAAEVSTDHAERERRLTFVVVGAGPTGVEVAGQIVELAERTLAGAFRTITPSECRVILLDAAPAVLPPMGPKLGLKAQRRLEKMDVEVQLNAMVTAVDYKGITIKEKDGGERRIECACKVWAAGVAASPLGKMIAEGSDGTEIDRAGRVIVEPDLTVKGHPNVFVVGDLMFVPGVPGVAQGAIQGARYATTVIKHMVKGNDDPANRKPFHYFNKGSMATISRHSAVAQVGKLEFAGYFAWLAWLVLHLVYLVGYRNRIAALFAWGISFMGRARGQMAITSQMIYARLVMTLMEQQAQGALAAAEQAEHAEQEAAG
Kind of data set: Inhibition of Mycobacterium smegmatis MC2 155 recombinant ndhA assessed as rate of NADH oxidation in the presence of an electron acceptor menadione. More on the design: species or system Mycolicibacterium smegmatis.

These results are taken from ChEMBL document CHEMBL5150070, “Tricyclic SpiroLactams Kill Mycobacteria In Vitro and In Vivo by Inhibiting Type II NADH Dehydrogenases” (J Med Chem, 2022).

Converted amounts (≈) assume the structure as drawn. The source made the active and inactive calls.

On to `CC(C)[C@H]1CO[C@]23CCN(Cc4ccc(C(F)(F)F)cc4)C[C@H]2CCC(=O)N13`, for which the inhibition result in data set [1] is “Dde”. Moreover, the Activity in data set [2] was 0.8 log10CFU; in data set [3], “Dde”; in data set [6] it was “Non-Toxic”; in data set [11], “Tde”; in the data set with Mycobacterium marinum [12], “Dde”. Also, the inhibition result in [4] was “Active”. For the same molecule, the MIC was > 100 µM in the data set on Klebsiella pneumoniae; > 100 µM in the data set on Bacillus subtilis; > 100 µM in the data set with Acinetobacter baumannii; 6.3 µM (≈ 2.5 µg/mL) in [5]; 1.3 µM (≈ 0.515 µg/mL) in [8]; 0.1 µM (≈ 0.0396 µg/mL) in [9]. Besides, in the data set with Mycobacterium marinum [7], the Time is 3 days. Besides, the MIC98 in data set [10] stood at 0.1 µM (≈ 0.0396 µg/mL). In addition, the IC50 is 460 nM in [13] and 59 nM in data set [15]. The outcome in the data set on Mycobacterium marinum [14] was Active.

For orientation: MIC means the smallest concentration in the dilution series that meets the test's criterion for growth inhibition. One may read the IC50 as the concentration that gives 50% inhibition.
